Here are results for 24 molecules from ChEMBL document CHEMBL1141661, “Synthesis and anti-mycobacterial activity of (E)-N'-(monosubstituted-benzylidene)isonicotinohydrazide derivatives” (Eur J Med Chem, 2008).

The structures appear in SMILES notation. In brackets after ≈: the same amount, converted by molar mass.

Data set [1] deals with Mycobacterium tuberculosis. The experiment in a line: Antimycobacterial activity against rifampin and isoniazid-susceptible Mycobacterium tuberculosis H37Rv ATCC 27294 after 5 days by Alamar blue assay. The format is functional. The conditions noted are these: 120 h. In outline: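 Microplate Alamar Blue assay in Middlebrook 7H9 broth; compounds serially diluted on the plate, final concentrations […]. Plates sealed and incubated 37 °C for 5 days, then 1:1 Alamar Blue reagent/10% Tween 80 added and incubated a further 24 h. Blue scored as no growth, pink as growth; MIC is the lowest concentration preventing the blue-to-pink change.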
(In general: Alamar Blue is a resazurin reagent that responds to reducing activity.)

Data set [2] can be described thus: Cytotoxicity against mouse macrophages assessed as cell viability at 0.1 ug/mL after 18 hrs by MTT assay. In kind it is cell-based, Macrophage. The conditions noted are these: read-out: Activity. In outline: (§1)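 Murine macrophages plated at 2.5 × 10⁶ cells/mL and held 1 h at 37 °C under 5% CO₂. Nonadherent cells were then flushed off with RPMI 1640. Adherent cells were exposed in triplicate to compound at 0.1, 1.0, 10.0 or 100, medium alone (live control) or 3% tween 20 (dead control). After 18 h MTT was added for 4 h. Formazan was dissolved in DMSO and A540 read.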
For orientation: Formazan colour is commonly taken as a measure of viable cells.

Data set [3] can be described thus: Cytotoxicity against mouse macrophages assessed as cell viability at 1 ug/mL after 18 hrs by MTT assay. In kind it is cell-based, Macrophage. Conditions: read-out: Activity. In outline:
as §1

The nature of data set [4]: Cytotoxicity against mouse macrophages assessed as cell viability at 10 ug/mL after 18 hrs by MTT assay. The format is cell-based, Macrophage. The conditions noted are these: read-out: Activity. In outline: as §1
Data set [5] can be described thus: Cytotoxicity against mouse macrophages assessed as cell viability at 100 ug/mL after 18 hrs by MTT assay. In kind it is cell-based, Macrophage. The conditions noted are these: read-out: Activity. In outline: as §1

As for `O=C(N/N=C/c1cccc(F)c1)c1ccncc1`, in data set [1], the MIC (usually the lowest concentration that inhibits growth of the organism) amounted to 3.12 µg/mL (≈ 12.8 µM).

The molecule `O=C(N/N=C/c1cccc([N+](=O)[O-])c1)c1ccncc1` had an MIC in data set [1] of 5 µg/mL (≈ 18.5 µM). Same read-out and setting: in the case of `COc1ccc(/C=N/NC(=O)c2ccncc2)cc1` it was 5 µg/mL (≈ 19.6 µM); in that of `O=C(N/N=C/c1cccc(Br)c1)c1ccncc1`, 2.5 µg/mL (≈ 8.22 µM); in that of `COc1cccc(/C=N/NC(=O)c2ccncc2)c1`, 5 µg/mL (≈ 19.6 µM). Still for that read-out and setting: the value for `O=C(N/N=C/c1ccccc1)c1ccncc1` [N'-BENZYLIDENE ISONICOTINOHYDRAZIDE] was 3.12 µg/mL (≈ 13.9 µM). The molecule `COc1ccccc1/C=N/NC(=O)c1ccncc1` returned an MIC in data set [1] of 0.31 µg/mL (≈ 1.21 µM). In data set [2], the viability at 18 h, 0.1 ug/mL came out at 100%. For the same molecule, in data set [3], the viability at 18 h, 1 ug/mL stood at 100%. For the same molecule, in data set [4], the viability at 18 h, 10 ug/mL amounted to 100%. Besides, the viability at 18 h, 100 ug/mL in data set [5] was determined as 98%. With `N#Cc1ccccc1/C=N/NC(=O)c1ccncc1`, in data set [1], the MIC is 0.62 µg/mL (≈ 2.48 µM). Moreover, the viability at 18 h, 0.1 ug/mL in data set [2] came out at 100%. For the same molecule, the viability at 18 h, 1 ug/mL in data set [3] is 100%. In data set [4], the viability at 18 h, 10 ug/mL worked out at 100%. Also, in data set [5], the viability at 18 h, 100 ug/mL turned out to be 95%. In data set [1], `O=C(N/N=C/c1ccccc1Br)c1ccncc1` gave an MIC of 5 µg/mL (≈ 16.4 µM). On the same count and under the same terms, in the case of `O=C(N/N=C/c1ccccc1Cl)c1ccncc1` it was 1.25 µg/mL (≈ 4.81 µM); in that of `O=C(N/N=C/c1ccc(Br)cc1)c1ccncc1`, 5 µg/mL (≈ 16.4 µM); in that of `N#Cc1ccc(/C=N/NC(=O)c2ccncc2)cc1`, 5 µg/mL (≈ 20 µM). In the case of `NNC(=O)c1ccncc1` [ISONIAZID], the minimal inhibitory concentration (MIC) in data set [1] was 0.2 µg/mL (≈ 1.46 µM). On to `O=C(N/N=C/c1cccc(Cl)c1)c1ccncc1` [N'-(3-CHLOROBENZYLIDENE)ISONICOTINOHYDRAZIDE], for which, in data set [1], the minimum inhibitory concentration (MIC) was determined as 0.31 µg/mL (≈ 1.19 µM). Moreover, the viability at 18 h, 0.1 ug/mL in data set [2] stood at 100%. For the same molecule, the viability at 18 h, 1 ug/mL in data set [3] came to 100%. The viability at 18 h, 10 ug/mL in data set [4] amounted to 100%. The viability at 18 h, 100 ug/mL in data set [5] was 100%. For the molecule `O=C(N/N=C/c1ccc(F)cc1)c1ccncc1`, the MIC in data set [1] amounted to 0.31 µg/mL (≈ 1.27 µM). The viability at 18 h, 0.1 ug/mL in data set [2] was found to be 100%. Further, the viability at 18 h, 1 ug/mL in data set [3] is 100%. For the same molecule, the viability at 18 h, 10 ug/mL in data set [4] was determined as 97%. Moreover, the viability at 18 h, 100 ug/mL in data set [5] stood at 96%. On to `N#Cc1cccc(/C=N/NC(=O)c2ccncc2)c1`, for which the lowest concentration to inhibit growth in data set [1] (MIC) was 1.25 µg/mL (≈ 4.99 µM). Consider `O=C(N/N=C/c1ccc([N+](=O)[O-])cc1)c1ccncc1` [N'-(4-NITROBENZYLIDENE)ISONICOTINOHYDRAZIDE], for which the MIC in data set [1] was determined as 1.25 µg/mL (≈ 4.63 µM). The same measure, in the same setting: in the case of `O=C(N/N=C/c1ccccc1F)c1ccncc1` it was 3.12 µg/mL (≈ 12.8 µM); in that of `O=C(N/N=C/c1ccccc1[N+](=O)[O-])c1ccncc1`, 5 µg/mL (≈ 18.5 µM).

For the molecule `CO[C@H]1/C=C/O[C@@]2(C)Oc3c(C)c(O)c4c(O)c(c(/C=N/N5CCN(C)CC5)c(O)c4c3C2=O)NC(=O)/C(C)=C\C=C\[C@H](C)[C@H](O)[C@@H](C)[C@@H](O)[C@@H](C)[C@H](OC(C)=O)[C@@H]1C` [RIFAMPIN], in data set [1], the MIC is 1 µg/mL (≈ 1.22 µM). The same measure, in the same setting: the value for `O=C(N/N=C/c1cccc(O)c1)c1ccncc1` was 1.25 µg/mL (≈ 5.18 µM). Still for that read-out and setting: the value for `CCOc1ccccc1/C=N/NC(=O)c1ccncc1` was 1.25 µg/mL (≈ 4.64 µM); that for `CCOc1cccc(/C=N/NC(=O)c2ccncc2)c1` was 1.25 µg/mL (≈ 4.64 µM). In data set [1], `O=C(N/N=C/c1ccc(Cl)cc1)c1ccncc1` gave an MIC of 0.31 µg/mL (≈ 1.19 µM). For the same molecule, in data set [2], the viability at 18 h, 0.1 ug/mL amounted to 100%. In addition, the viability at 18 h, 1 ug/mL in data set [3] was found to be 97%. Also, the viability at 18 h, 10 ug/mL in data set [4] stood at 97%. Also, in data set [5], the viability at 18 h, 100 ug/mL was determined as 96%.
